Shown are actives, neighbours in structure and some others; about 2.2% of the full set was active somewhere.
PMI activator = activators of human PMI, primary screen, biochemical, fluorescence intensity, near-Km mannose 6-phosphate; Mannose-6-phosphate isomerase (Homo sapiens), P34949; purified human PMI, coupled resazurin fluorescence, 20 min; active compounds read high; 1 = vehicle control, 0 substrate-free wells; activation factor at 20 µM; actives 0.005% (n = 190,000);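 active = activation factor of 2 or more at 20 µM, relative to plate controls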
Diaphorase act = compounds boosting diaphorase resazurin reduction – biochemical, uHTS, resorufin fluorescence, counter-screen for diaphorase-coupled primary assays, primary screen; Diaphorase/resazurin coupled assay, 16 min; active compounds read high; 1 = vehicle wells, 0 = NADH-free wells; activation factor at 20 µM; actives 0.005% (n = 190,000); AID 1229, 2008;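 active = diaphorase activity raised at least twofold by the compound at 20 µM; inactive = activation factor below 2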
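Test system: Clostridium kluyveri diaphorase, purified enzyme. Buffer or medium: 50 mM HEPES pH 7.4 buffer plus MgCl2 and Tween 20. Also added: 0.114 mM NADH and 0.1 mM resazurin, final amounts. Dosing: compound 20 µM once, DMSO 1%. Schedule: 16 min enzyme reaction, ambient temperature. Detection: fluorescence of resorufin, 544 nm excitation, 590 nm emission.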
G6PDH CS = L. mesenteroides G6PDH inhibitors, counter-screen for G6PDH-coupled screening assays, biochemical, Leuconostoc mesenteroides enzyme; glucose-6-phosphate dehydrogenase [Leuconostoc mesenteroides]; Purified L. mesenteroides G6PDH, diaphorase/resazurin coupled fluorescence, 45 min; inhibition, % at 5 µM; actives 0.12% (n = 200,000); AID 1020, 2008; in the data active = inhibition above about 50%
Diaphorase inh = diaphorase inhibitors and chemical oxidizers, primary screen, counter-screen for diaphorase-coupled primary assays, biochemical, uHTS, resorufin fluorescence. diaphorase resazurin-to-resorufin fluorescence, NADH, 16 min; bacterial (C. kluyveri) enzyme, not human. inhibition, % at 20 µM. actives 0.69% (n = 190,000);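 active = primary screen inhibition at 20 µM above a set limit, cut at about 50% in these data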;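 also: plate controls were DMSO with full reaction for no effect and wells lacking NADH for full effect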
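Assay system: diaphorase enzyme from Clostridium kluyveri; Input: enzyme working solution with 0.14 U/mL diaphorase; Timing: 16 min at room temperature; Technique: resorufin fluorescence, excitation 544 nm, emission 590 nm; Benchmarks: positive control minus NADH, DMSO neutral control.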
ROMK mod = ROMK potassium channel modulators, primary screen, cell-based, thallium flux, MLSMR library. ATP-sensitive inward rectifier potassium channel 1 (Homo sapiens), P48048. B-score at 10 µM. AID 1918, 2009. Tet-inducible ROMK, thallium flux fluorescence; actives lie on both sides. actives 2% (n = 130,000);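 active = signal ratio slope over the read window, or its plate-corrected B-score, at least 3 SD from the plate mean, either direction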;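 also: B-score of the F/F0 ratio slope over 7 to 12 s after thallium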
Target sequence (P48048 whole entry, looked up): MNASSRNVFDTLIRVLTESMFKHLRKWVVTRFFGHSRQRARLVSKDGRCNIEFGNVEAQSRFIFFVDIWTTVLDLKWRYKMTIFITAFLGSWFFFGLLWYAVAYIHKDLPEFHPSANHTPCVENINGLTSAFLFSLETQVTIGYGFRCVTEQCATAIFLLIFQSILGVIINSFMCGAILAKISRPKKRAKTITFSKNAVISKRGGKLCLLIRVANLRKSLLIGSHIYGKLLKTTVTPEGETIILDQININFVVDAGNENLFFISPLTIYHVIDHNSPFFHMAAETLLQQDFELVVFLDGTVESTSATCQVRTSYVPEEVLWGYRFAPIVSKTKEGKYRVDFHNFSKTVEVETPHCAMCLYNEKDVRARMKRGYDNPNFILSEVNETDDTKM
PMI act satM6P = human PMI activators, high substrate, primary screen, biochemical, fluorescence intensity, near-saturating mannose 6-phosphate. activation factor at 20 µM. actives 0.34% (n = 190,000). AID 1216, 2008. coupled PMI enzyme assay, resazurin fluorescence, 20 min; active compounds read high; 1 = untreated enzyme, 0 = substrate-free blank;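 active = activation factor of 2 or more at 20 µM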
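Test system: human phosphomannose isomerase with PGI, G6PDH, diaphorase coupling enzymes / Doses: 20 µM compound, 1% DMSO / Times: enzyme reaction with compound 20 min at room temperature / Measured by: Diaphorase-driven resazurin-to-resorufin fluorescence, excitation 544, emission 590 nm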
ROMK retest = ROMK channel modulator hit retest, confirmation, cell-based, thallium flux, duplicate, resupplied hits. shares compounds with ROMK mod. fluorescence ratio; active compounds read low. normalized thallium flux (F/F0 slope) at 10 µM. actives 54% (n = 3,000);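 active = Flux at 10 µM at least 3 SD below or above vehicle control mean in one or both replicates; inconclusive = no clear call, values can overlap the other calls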
An asterisk follows results filed as active; u = inconclusive; x = no result given.

SMILES	PMI activator	Diaphorase act	G6PDH CS	Diaphorase inh	ROMK mod	PMI act satM6P	ROMK retest
Cc1ccc(NCc2nnc(SCC(=O)NCc3ccco3)n2CC2CCCO2)c(C)c1 (centres undefined)	0.9	0.9	1.9	12.5	0.0349	0.9	x
CC1CCCC(C)N1C(=O)Cn1c(SCC(=O)NCc2ccc3c(c2)OCO3)nc2ccccc21 (centres undefined)	1	1	1.2	-2.9	-3.87*	1	0.0608*
Fc1cc(NCc2ccccc2)nc(NCc2ccccc2)n1	0.9	0.9	12.0	6.0	-5.75*	0.9	0.05*
CC(C)(C)OC(=O)NCCc1nnc(SCC(=O)Nc2cccc(Cl)c2)o1	0.9	0.9	4.2	14.0	x	1	x
COc1ccccc1OCC(=O)Nc1cccc(-c2nnc(-c3ccco3)o2)c1	1	0.8	3.4	23.0	x	1	0.063*
Cc1cc(Nc2cccc(F)c2)nc(NCc2ccccc2)n1	0.8	0.9	3.3	8.0	x	0.9	x
Cc1cc(C)n2c(SCC(C)C)nnc2n1	1	1	12.4	2.8	x	1	x
CC(O)c1nc2ccccc2n1CC(=O)N1CCN(c2ccccc2)CC1 (centres undefined)	1	0.9	3.0	8.3	-0.815	0.9	x
COc1c2ccoc2nc2c(OC)c(OCC(OC(C)=O)C(C)(C)O)ccc12 (centres undefined)	1	0.9	11.3	5.8	x	1	x
CC(=O)Nc1ccc(/C=C(\C#N)C(=O)NC2CCCCC2C)cc1 (centres undefined)	1.2	1	-3.0	-2.7	-0.0946	1.1	x
COc1ccc(/C=C/C(=O)c2cc(Br)ccc2OC(=O)c2ccco2)cc1OC	1.1	1	0.2	-0.9	2.16	1.1	0.0832
CCC(=O)NC1OC(CO)C(O)C(O)C1O (centres undefined)	1	0.9	7.0	8.8	-2.37*	1	0.0731
CSC(=S)NCc1cccnc1	1.1	1	4.0	0.9	-0.0328	1.1	x
O=C(CCc1nnc(CCCc2ccccc2)o1)NCCN1CCOC1=O	x	x	14.5	x	-0.0102	x	x
CCOC(=O)c1ccc(/C=C2/C=C(c3ccccc3)N(c3ccc(Cl)c(C(=O)O)c3)C2=O)cc1	0.9	0.7	-6.6	27.3	x	1.3	x
CC(C)CC(=O)Nc1ncc([N+](=O)[O-])s1	x	x	x	x	-1.49	x	x
COc1cccc(C(=O)CSc2nnc(-c3cc(OC)cc(OC)c3)o2)c1	1	0.9	-0.5	9.8	1.09*	1	u
O=C(Nc1ccc(S(=O)(=O)NC2=NCCCCC2)cc1)c1ccco1	1.1	0.9	8.6	7.6	-0.429	1	x
COc1ccc(Cl)cc1NS(=O)(=O)c1ccc(OC)c(OC)c1	0.9	0.8	17.9	19.7	-3.07*	0.9	0.075
COc1ccc(CC(=O)Nc2cccc(-c3nnc(-c4ccccc4)o3)c2)cc1OC	0.8	0.9	-26.0	12.4	x	0.9	0.064*
CC1=CC(=O)C(C(C)=Nc2ccccc2Cl)C(=O)O1 (centres undefined)	x	x	x	x	-0.292	x	x
COc1ccc(N(C(=O)CCC(=O)Nc2cc(C)on2)C(C(=O)NC2CCCC2)c2ccco2)cc1 (centres undefined)	1	0.9	-1.9	8.9	-0.159	0.8	x
COc1ccc(S(=O)(=O)N2CCC[C@H]2C(=O)NC2=NCCS2)cc1	1	0.9	9.1	10.3	x	1	0.0708
CC(C)CCn1nnnc1CN1CCN(c2ccccc2)CC1	1.1	1	4.1	-3.7	-0.633	1.1	x
CC1CC(N(C(=O)C2CC2)c2ccccc2)c2ccccc2N1C(=O)C1CC1 (centres undefined)	1.1	1	6.9	3.9	-3.43*	1	0.0584*
SMILES	PMI activator	Diaphorase act	G6PDH CS	Diaphorase inh	ROMK mod	PMI act satM6P	ROMK retest
C#CCOCCOCCOCCNc1nc(N2CCN(C(=O)[C@H](Cc3cc4ccccc4[nH]3)n3cc([C@@H](N)C(C)CC)nn3)CC2)nc(N2CCN(C(=O)[C@H](Cc3cc4ccccc4[nH]3)n3cc([C@@H](N)CC(C)C)nn3)CC2)n1 (some centres undefined)	1.2	1.5	-1.9	-45.4	x	1.1	x
COc1ccc(/C=C/C(=O)NC(=S)NNC(=O)c2cnccn2)cc1	x	x	x	x	2.16	x	x
Cc1ccc(-n2cc(CNC(C)c3cnn(C)c3)c(-c3ccc(F)cc3)n2)cc1 (centres undefined)	0.9	1.1	4.0	-7.8	-2.65*	1	0.0508*
CSC(=NCc1ccco1)NC#N	x	x	x	x	-1.51	x	x
CC(C)CC(C(=O)OCC(=O)Nc1cccc(Cl)c1)N1C(=O)C2CC=CCC2C1=O (centres undefined)	0.8	0.7	3.6	28.0	x	0.9	x
CCOC(=O)c1sc2nc3c(cc2c1N)COC(C)(CC)C3 (centres undefined)	1	0.9	-2.5	12.6	x	1	x
C/C(=N\Nc1nc(C(=O)O)cs1)c1ccccc1	0.8	0.8	9.5	18.5	x	0.8	0.0769
COc1ccc(N2C(=O)CC2(/C=C/c2ccccc2OC)C(=O)NC2CCCC2)cc1 (centres undefined)	0.9	0.8	-1.1	19.9	-4.7*	0.9	0.0537*
O=C(C1CCN(Cc2ccc(F)cc2)CC1)N(CCO)Cc1ccccc1	1	1	2.2	-2.4	x	1.1	x
C[c-]1[c-](C)[c-](C)[c-](C)[c-]1C.[Fe].c1cc2nccc(N3CCCC3)[c-]2c1 (centres undefined)	x	x	x	x	x	x	0.048*
Nc1cc(Cl)ccc1N1CCCCC1	0.9	0.8	10.6	19.7	0.071	0.8	x
N#C/C(=C/c1ccc(F)cc1)C(N)=S	1.1	1.2	0.8	-15.2	-3.13*	1	0.0508*
N#CC1(c2ccc(NC(=O)c3ccccc3)cc2)CCCC1	0.9	0.8	3.3	19.6	2.34*	0.9	0.0938
COc1ccc(-c2[nH]n(-c3ccc([N+](=O)[O-])cc3)c(=O)c2C=NCCN2CCNCC2)cc1	x	x	10.8	x	-2.95*	x	0.0592*
CCOC(=O)C(NC(C)=O)C(=O)Nc1c(C)cccc1C (centres undefined)	1.1	1	18.9	-2.1	-0.567	1.1	x
O=C1Nc2ccccc2/C1=C/c1cnc(-c2ccccc2)[nH]1	x	x	x	x	x	x	0.0478*
O=S(=O)(O)c1nc2ccccc2n1Cc1cccc2ccccc12	x	x	x	x	0.565	x	x

Screening data as filed in PubChem BioAssay.
